ChEMBL document CHEMBL2146441, “2,6-Disubstituted imidazo[2,1-b][1,3,4]thiadiazoles: search for anticancer agents” (2012)

Experiments:
Type in all cases: functional
MDA-MB-435 = test: Cytotoxicity against human MDA-MB-435 cells assessed as cell growth at 10^-5 M after 48 hrs by SRB assay; settings: MDA-MB-435, 48 h, read-out: Activity
T47D [1] = test: Cytotoxicity against human T47D cells assessed as cell growth at 10^-7 M after 48 hrs by SRB assay; settings: read-out: Activity
MOLT-4 [2] = test: Cytotoxicity against human MOLT4 cells assessed as cell growth at 10^-6 M after 48 hrs by SRB assay; settings: MOLT-4, 48 h, read-out: Activity
COLO = test: Cytotoxicity against human COLO […] cells assessed as cell growth at 10^-8 M after 48 hrs by SRB assay; settings: read-out: Activity
How it was run: (§1)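 NCI-60 screen: lines kept in RPMI 1640 with 5% FBS, seeded at 5000–40,000 cells/well by doubling time, preincubated 24 h at 37 °C in 5% CO2. Time-zero plates TCA-fixed at drug addition. DMSO stocks diluted in medium, 48 h exposure. Fixation in cold TCA (final 10% adherent, 16% suspension), 0.4% SRB stain, solubilised in 10 mM Tris base, A515. Percent growth computed against control and time-zero.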

A549 [3] = test: Cytotoxicity against human A549 cells assessed as cell growth at 10^-5 M after 48 hrs by SRB assay; settings: A549, 48 h, read-out: Activity; how it was run: as §1
SF-539 = test: Cytotoxicity against human SF539 cells assessed as cell growth at 10^-4 M after 48 hrs by SRB assay; settings: SF-539, 48 h, read-out: Activity
T47D [4] = test: Cytotoxicity against human T47D cells assessed as cell growth at 10^-4 M after 48 hrs by SRB assay; settings: read-out: Activity
SK-MEL-28 = test: Cytotoxicity against human SK-MEL-28 cells assessed as cell growth at 10^-4 M after 48 hrs by SRB assay; settings: SK-MEL-28, 48 h, read-out: Activity
MDA-MB-468 [5] = test: Cytotoxicity against human MDA-MB-468 cells assessed as cell growth at 10^-4 M after 48 hrs by SRB assay; settings: MDA-MB-468, 48 h, read-out: Activity
SF-268 = test: Cytotoxicity against human SF268 cells assessed as cell growth at 10^-4 M after 48 hrs by SRB assay; settings: SF-268, 48 h, read-out: Activity
OVCAR-8 = test: Cytotoxicity against human OVCAR8 cells assessed as cell growth at 10^-8 M after 48 hrs by SRB assay; settings: OVCAR-8, 48 h, read-out: Activity
A549 [6] = test: Cytotoxicity against human A549 cells assessed as cell growth at 10^-7 M after 48 hrs by SRB assay; settings: A549, 48 h, read-out: Activity; how it was run: as §1
SNB-19 [7] = test: Cytotoxicity against human SNB19 cells assessed as cell growth at 10^-5 M after 48 hrs by SRB assay; settings: SNB-19, 48 h, read-out: Activity
DU-145 = test: Cytotoxicity against human DU145 cells assessed as cell growth at 10^-5 M after 48 hrs by SRB assay; settings: DU-145, 48 h, read-out: Activity; how it was run: as §1
SNB-19 [8] = test: Growth inhibition of human SNB19 cells after 48 hrs by SRB assay; settings: SNB-19, 48 h; for CC50: read-out: LC50 (the source's name)
How it was run: (§2)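 Adherent NCI-60 lines grown in RPMI 1640 with 5% FBS, seeded at 5000–40,000 cells/well, and preincubated 24 h at 37 °C, 5% CO2. Compound, stocked in DMSO, given either once at 10^-5 M or at five 10-fold dilutions for 48 h. Cells fixed with cold TCA (final 10%), stained with 0.4% SRB, and read at 515 nm. GI50 taken as 50% reduction in net protein increase versus time-zero and control plates.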

HCC 2998 = test: Cytotoxicity against human HCC2998 cells assessed as cell growth at 10^-4 M after 48 hrs by SRB assay; settings: HCC 2998, 48 h, read-out: Activity; how it was run: as §1
HCT-116 = test: Cytotoxicity against human HCT116 cells assessed as cell growth at 10^-7 M after 48 hrs by SRB assay; settings: HCT-116, 48 h, read-out: Activity
How it was run: (§3)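 NCI-60 five-dose screen. Cells were grown in RPMI 1640 with 5% FBS and seeded at 5000–40,000 cells/well according to doubling time. They were pre-incubated 24 h at 37 °C in 5% CO₂, and time-zero (Tz) plates were TCA-fixed at drug addition. Five 10-fold dilutions of DMSO stock were applied for 48 h. Read-out was SRB staining, 515 nm absorbance, with percent growth calculated versus Tz and untreated control.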

OVCAR-3 = test: Cytotoxicity against human OVCAR3 cells assessed as cell growth at 10^-5 M after 48 hrs by SRB assay; settings: OVCAR-3, 48 h, read-out: Activity
HCT-15 = test: Cytotoxicity against human HCT15 cells assessed as cell growth at 10^-8 M after 48 hrs by SRB assay; settings: HCT-15, 48 h, read-out: Activity; how it was run: as §3
HOP-92 = test: Cytotoxicity against human HOP92 cells assessed as cell growth at 10^-5 M after 48 hrs by SRB assay; settings: HOP-92, 48 h, read-out: Activity; how it was run: as §3
[9] = Cytotoxicity against human NCI-ADR-RES cells assessed as cell growth at 10^-6 M after 48 hrs by SRB assay; settings: read-out: Activity
BT-549 = test: Cytotoxicity against human BT549 cells assessed as cell growth at 10^-4 M after 48 hrs by SRB assay; settings: BT-549, 48 h, read-out: Activity; how it was run: as §1
SK-MEL-2 = test: Cytotoxicity against human SK-MEL-2 cells assessed as cell growth at 10^-4 M after 48 hrs by SRB assay; settings: SK-MEL-2, 48 h, read-out: Activity
OVCAR-5 = test: Cytotoxicity against human OVCAR5 cells assessed as cell growth at 10^-6 M after 48 hrs by SRB assay; settings: OVCAR-5, 48 h, read-out: Activity
SNB-75 = test: Growth inhibition of human SNB75 cells after 48 hrs by SRB assay; settings: SNB-75, 48 h; how it was run: as §2
LOX IMVI = test: Cytotoxicity against human LOXIMVI cells assessed as cell growth at 10^-8 M after 48 hrs by SRB assay; settings: read-out: Activity
NCI-H226 = test: Cytotoxicity against human NCI-H226 cells assessed as cell growth at 10^-7 M after 48 hrs by SRB assay; settings: NCI-H226, 48 h, read-out: Activity
MOLT-4 [10] = test: Cytotoxicity against human MOLT4 cells assessed as cell growth at 10^-4 M after 48 hrs by SRB assay; settings: MOLT-4, 48 h, read-out: Activity
OVCAR-4 = test: Cytotoxicity against human OVCAR4 cells assessed as cell growth at 10^-7 M after 48 hrs by SRB assay; settings: OVCAR-4, 48 h, read-out: Activity
PC-3 = test: Cytotoxicity against human PC3 cells assessed as cell growth at 10^-7 M after 48 hrs by SRB assay; settings: PC-3, 48 h, read-out: Activity
MDA-MB-468 [11] = test: Cytotoxicity against human MDA-MB-468 cells assessed as cell growth at 10^-5 M after 48 hrs by SRB assay; settings: MDA-MB-468, 48 h, read-out: Activity

Row | Compound | growth at 10 µM (MDA-MB-435) [%] | growth at 0.1 µM (T47D [1]) [%] | growth at 1 µM (MOLT-4 [2]) [%] | growth at 0.01 µM (COLO) [%] | growth at 10 µM (A549 [3]) [%] | growth at 100 µM (SF-539) [%] | growth at 100 µM (T47D [4]) [%] | growth at 100 µM (SK-MEL-28) [%] | growth at 100 µM (MDA-MB-468 [5]) [%] | growth at 100 µM (SF-268) [%] | growth at 0.01 µM (OVCAR-8) [%] | growth at 0.1 µM (A549 [6]) [%] | growth at 10 µM (SNB-19 [7]) [%] | growth at 10 µM (DU-145) [%] | GI50 (SNB-19 [8]) [µM] | TGI (SNB-19 [8]) [µM] | CC50 (SNB-19 [8]) [µM] | growth at 100 µM (HCC 2998) [%] | growth at 0.1 µM (HCT-116) [%] | growth at 10 µM (OVCAR-3) [%] | further results
1 | COc1ccc(-c2nn3cc(-c4cccc(N)c4)nc3s2)cc1 | 11 | 86 | 76 | 103 | 36 | -68 | -14 | -39 | -16 | -34 | 104 | 106 | 54 | 41 | 12.4 | > 100 | > 100 | 6 | 99 | 19 | growth at 0.01 µM (HCT-15): 98%; growth at 10 µM (HOP-92): -25%; growth at 1 µM [9]: 85%; growth at 100 µM (BT-549): -25%; growth at 100 µM (SK-MEL-2): 38%; growth at 1 µM (OVCAR-5): 90%; GI50 (SNB-75): 1.07 µM; TGI (SNB-75): 4.87 µM; CC50 (SNB-75; read-out: LC50 (the source's name)): > 100 µM; growth at 0.01 µM (LOX IMVI): 94%; growth at 0.1 µM (NCI-H226): 80%; growth at 100 µM (MOLT-4 [10]): 7%; growth at 0.1 µM (OVCAR-4): 92%; growth at 0.1 µM (PC-3): 81%; growth at 10 µM (MDA-MB-468 [11]): -2%
2 | COc1ccc(-c2nn3cc(-c4ccc(O)cc4O)nc3s2)cc1 | 14 | 89 | 78 | 104 | 2 | -47 | -20 | -26 | -27 | -8 | 102 | 99 | 22 | 27 | 3.57 | > 100 | > 100 | -3 | 93 | -7 | growth at 0.01 µM (HCT-15): 96%; growth at 10 µM (HOP-92): -33%; growth at 1 µM [9]: 81%; growth at 100 µM (BT-549): -15%; growth at 100 µM (SK-MEL-2): -48%; growth at 1 µM (OVCAR-5): 84%; GI50 (SNB-75): 0.331 µM; TGI (SNB-75): 2.17 µM; growth at 0.01 µM (LOX IMVI): 101%; growth at 0.1 µM (NCI-H226): 88%; growth at 100 µM (MOLT-4 [10]): -22%; growth at 0.1 µM (OVCAR-4): 88%; growth at 0.1 µM (PC-3): 91%; growth at 10 µM (MDA-MB-468 [11]): 9%
